Test results reported in ChEMBL document CHEMBL1149126, “3-phenyl-6-(2-pyridyl)methyloxy-1,2,4-triazolo[3,4-a]phthalazines and analogues: high-affinity gamma-aminobutyric acid-A benzodiazepine receptor ligands with alpha 2, alpha 3, and alpha 5-subtype binding selectivity over alpha 1” (J Med Chem, 2004).

How the values were obtained:
[1] = biological target: T1, GABA-A receptor; alpha-1/beta-3/gamma-2 (Homo sapiens) (UniProt P14867+P18507+P28472); experiment: (§1) Maximum percent change compared to GABA EC20 against GABA-A alpha-1-beta-3-gamma-2 receptor; assay type: protein-complex assay
[2] = biological target: T2, GABA-A receptor; alpha-3/beta-3/gamma-2 (Homo sapiens) (UniProt P18507+P28472+P34903); experiment: (§2) Maximum percent change compared to GABA EC20 against GABA-A alpha-3-beta-3-gamma-2 receptor; assay type: functional
[3] = biological target: T3, GABA-A receptor; alpha-3/beta-3/gamma-2 (Homo sapiens, UniProt P18507+P28472+P34903); experiment: Binding affinity for human GABA-A receptor alpha-3-beta-3-gamma-2 subunits in L(tk-) cells; assay type: cell-based
T3 sequence (P18507 whole entry): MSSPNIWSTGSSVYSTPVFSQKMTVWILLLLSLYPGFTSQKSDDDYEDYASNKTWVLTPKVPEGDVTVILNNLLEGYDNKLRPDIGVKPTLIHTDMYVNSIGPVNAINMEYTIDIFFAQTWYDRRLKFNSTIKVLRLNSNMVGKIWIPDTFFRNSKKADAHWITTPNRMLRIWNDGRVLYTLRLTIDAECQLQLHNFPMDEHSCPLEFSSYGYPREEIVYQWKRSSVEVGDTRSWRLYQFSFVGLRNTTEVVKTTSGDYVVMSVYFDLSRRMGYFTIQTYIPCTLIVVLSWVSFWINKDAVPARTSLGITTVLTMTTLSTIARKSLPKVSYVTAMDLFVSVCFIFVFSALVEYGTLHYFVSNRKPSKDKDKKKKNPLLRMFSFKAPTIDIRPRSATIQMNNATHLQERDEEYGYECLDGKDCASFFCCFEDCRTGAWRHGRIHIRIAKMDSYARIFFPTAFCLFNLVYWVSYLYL
T3 sequence (P28472 whole entry): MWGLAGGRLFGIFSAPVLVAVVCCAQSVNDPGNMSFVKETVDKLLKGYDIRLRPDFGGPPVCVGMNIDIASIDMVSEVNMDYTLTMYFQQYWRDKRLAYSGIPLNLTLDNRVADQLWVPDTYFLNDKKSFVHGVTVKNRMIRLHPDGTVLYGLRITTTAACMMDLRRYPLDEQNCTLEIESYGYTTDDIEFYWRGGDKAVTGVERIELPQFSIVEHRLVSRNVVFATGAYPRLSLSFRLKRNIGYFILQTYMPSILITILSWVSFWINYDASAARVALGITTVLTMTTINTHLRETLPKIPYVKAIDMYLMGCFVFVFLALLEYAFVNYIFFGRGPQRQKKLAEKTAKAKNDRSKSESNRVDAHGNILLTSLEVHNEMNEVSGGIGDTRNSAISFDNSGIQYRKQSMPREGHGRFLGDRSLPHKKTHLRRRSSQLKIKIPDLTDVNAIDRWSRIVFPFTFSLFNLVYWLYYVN
T3 sequence (P34903 whole entry): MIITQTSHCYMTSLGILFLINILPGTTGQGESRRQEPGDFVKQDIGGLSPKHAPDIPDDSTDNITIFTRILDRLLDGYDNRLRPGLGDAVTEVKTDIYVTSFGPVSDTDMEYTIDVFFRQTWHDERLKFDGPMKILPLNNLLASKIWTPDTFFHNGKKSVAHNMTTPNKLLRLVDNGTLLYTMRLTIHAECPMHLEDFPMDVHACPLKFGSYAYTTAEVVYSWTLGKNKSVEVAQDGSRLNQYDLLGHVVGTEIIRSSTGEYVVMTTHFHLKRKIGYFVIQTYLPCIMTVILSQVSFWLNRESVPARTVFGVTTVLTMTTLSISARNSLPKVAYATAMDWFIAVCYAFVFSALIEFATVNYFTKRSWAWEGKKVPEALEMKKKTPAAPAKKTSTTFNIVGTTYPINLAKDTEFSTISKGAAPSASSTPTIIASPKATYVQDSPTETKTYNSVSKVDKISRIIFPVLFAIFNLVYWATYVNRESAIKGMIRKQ

[4] = biological target: T4, GABA-A receptor; alpha-5/beta-3/gamma-2 (Homo sapiens, UniProt P18507+P28472+P31644); experiment: Binding affinity for human GABA-A receptor alpha-5-beta-3-gamma-2 subunits in L(tk-) cells; assay type: cell-based
T4 sequence (P18507 whole entry): T3 sequence (P18507 whole entry)
T4 sequence (P28472 whole entry): T3 sequence (P28472 whole entry)
T4 sequence (P31644 whole entry): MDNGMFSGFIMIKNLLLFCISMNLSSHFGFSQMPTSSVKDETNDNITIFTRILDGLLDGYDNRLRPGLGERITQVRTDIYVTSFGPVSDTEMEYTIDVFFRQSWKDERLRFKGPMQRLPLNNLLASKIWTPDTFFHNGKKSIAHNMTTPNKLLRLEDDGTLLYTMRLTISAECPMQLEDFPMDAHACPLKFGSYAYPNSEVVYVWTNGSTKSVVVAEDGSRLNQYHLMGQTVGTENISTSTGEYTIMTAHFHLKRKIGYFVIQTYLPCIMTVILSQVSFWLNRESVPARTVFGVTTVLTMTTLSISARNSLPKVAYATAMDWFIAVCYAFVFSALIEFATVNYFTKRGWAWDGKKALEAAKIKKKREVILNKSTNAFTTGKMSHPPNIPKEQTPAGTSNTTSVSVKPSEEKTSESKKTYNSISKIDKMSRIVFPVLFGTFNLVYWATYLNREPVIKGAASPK

[5] = biological target: T5, GABA-A receptor; alpha-2/beta-3/gamma-2 (Homo sapiens, UniProt P18507+P28472+P47869); experiment: Binding affinity for human GABA-A receptor alpha-2-beta-3-gamma-2 subunits in L(tk-) cells; assay type: cell-based
T5 sequence (P18507 whole entry): T3 sequence (P18507 whole entry)
T5 sequence (P28472 whole entry): T3 sequence (P28472 whole entry)
T5 sequence (P47869 whole entry): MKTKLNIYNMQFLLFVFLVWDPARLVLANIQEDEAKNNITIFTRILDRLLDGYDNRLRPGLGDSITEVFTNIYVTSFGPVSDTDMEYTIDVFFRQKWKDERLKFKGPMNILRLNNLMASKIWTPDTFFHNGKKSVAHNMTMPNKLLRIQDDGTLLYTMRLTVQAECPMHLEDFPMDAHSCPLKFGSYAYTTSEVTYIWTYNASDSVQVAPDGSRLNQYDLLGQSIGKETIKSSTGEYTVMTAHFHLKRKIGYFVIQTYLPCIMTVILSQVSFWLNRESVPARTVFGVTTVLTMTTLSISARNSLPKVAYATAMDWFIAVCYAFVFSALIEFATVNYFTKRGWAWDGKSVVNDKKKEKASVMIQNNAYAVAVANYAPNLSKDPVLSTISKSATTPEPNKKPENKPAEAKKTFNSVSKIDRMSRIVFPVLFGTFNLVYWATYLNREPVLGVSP

[6] = biological target: T6, GABA-A receptor; alpha-1/beta-3/gamma-2 (Homo sapiens, UniProt P14867+P18507+P28472); experiment: Binding affinity for human GABA-A receptor alpha-1-beta-3-gamma-2 subunits in L(tk-) cells
T6 sequence (P14867 whole entry): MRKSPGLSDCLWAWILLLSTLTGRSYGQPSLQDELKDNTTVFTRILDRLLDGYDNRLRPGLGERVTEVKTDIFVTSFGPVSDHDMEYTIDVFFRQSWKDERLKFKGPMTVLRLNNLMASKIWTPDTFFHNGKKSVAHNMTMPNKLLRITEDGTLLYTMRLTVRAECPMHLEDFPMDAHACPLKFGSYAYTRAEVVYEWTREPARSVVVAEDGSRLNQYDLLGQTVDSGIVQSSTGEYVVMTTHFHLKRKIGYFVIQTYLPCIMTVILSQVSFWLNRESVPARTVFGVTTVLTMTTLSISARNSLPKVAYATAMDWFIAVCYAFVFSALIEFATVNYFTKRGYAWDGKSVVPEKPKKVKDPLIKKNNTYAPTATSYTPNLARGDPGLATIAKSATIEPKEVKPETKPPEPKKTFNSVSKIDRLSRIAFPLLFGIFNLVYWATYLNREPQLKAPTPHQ
T6 sequence (P18507 whole entry): T3 sequence (P18507 whole entry)
T6 sequence (P28472 whole entry): T3 sequence (P28472 whole entry)

[7] = biological target: T2, GABA-A receptor; alpha-3/beta-3/gamma-2 (Homo sapiens); experiment: Inverse agonistic activity against GABA-A receptor alpha-3-beta-3-gamma-2 subunits; assay type: functional
[8] = biological target: T1, GABA-A receptor; alpha-1/beta-3/gamma-2 (Homo sapiens); experiment: Inverse agonistic activity against GABA-A receptor alpha-1-beta-3-gamma-2 subunits; assay type: functional
[9] = biological target: T2, GABA-A receptor; alpha-3/beta-3/gamma-2 (Homo sapiens); experiment: Agonistic activity against GABA-A receptor alpha-3-beta-3-gamma-2; assay type: functional
[10] = biological target: T2, GABA-A receptor; alpha-3/beta-3/gamma-2 (Homo sapiens); experiment: as §2; assay type: functional; remark: listed apart in the source
[11] = biological target: T1, GABA-A receptor; alpha-1/beta-3/gamma-2 (Homo sapiens); experiment: as §1; assay type: functional
[12] = biological target: T7, GABA-A receptor; alpha-2/beta-3/gamma-2 (Homo sapiens) (UniProt P18507+P28472+P47869); experiment: Maximum percent change compared to GABA EC20 against GABA-A alpha-2-beta-3-gamma-2 receptor; assay type: functional
[13] = biological target: T8, GABA-A receptor; alpha-5/beta-3/gamma-2 (Homo sapiens) (UniProt P18507+P28472+P31644); experiment: Maximum percent change compared to GABA EC20 against GABA-A alpha-5-beta-3-gamma-2 receptor; assay type: functional
[14] = Half-life in rat at a dose of 3 mg/kg; assay type: ADME, organism-based; parameters: dose 3 mg/kg; details: in vivo
How it was run: (§3)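 Plasma concentrations were followed to derive peak level and half-life.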

[15] = Oral bioavailability in rat at a dose of 3 mg/kg; assay type: ADME, organism-based; details: in vivo, read-out: Bioavailabiility; how it was run: as §3
[16] = Peak plasma concentration in rat at a dose of 3 mg/kg; assay type: ADME, organism-based; parameters: dose 3 mg/kg; details: read-out: Concentration; how it was run: as §3
[17] = biological target: T6, GABA-A receptor; alpha-1/beta-3/gamma-2; experiment: Binding affinity for human GABA-A receptor alpha-4-beta-3-gamma-2 subunits in L(tk-) cells; assay type: cell-based
[18] = biological target: T2, GABA-A receptor; alpha-3/beta-3/gamma-2 (Homo sapiens); experiment: Partial agonistic activity against GABA-A receptor alpha-3-beta-3-gamma-2 subunits; assay type: functional
[19] = biological target: T7, GABA-A receptor; alpha-2/beta-3/gamma-2 (Homo sapiens); experiment: Partial agonistic activity against GABA-A receptor alpha-2-beta-3-gamma-2 subunits; assay type: functional
[20] = biological target: T1, GABA-A receptor; alpha-1/beta-3/gamma-2 (Homo sapiens); experiment: Partial agonistic activity against GABA-A receptor alpha-1-beta-3-gamma-2 subunits; assay type: functional
[21] = biological target: T8, GABA-A receptor; alpha-5/beta-3/gamma-2 (Homo sapiens); experiment: Efficacy at human GABA-A receptor alpha-5-beta-3-gamma-2 subunits
[22] = biological target: T8, GABA-A receptor; alpha-5/beta-3/gamma-2 (Homo sapiens); experiment: Partial agonistic activity against GABA-A receptor alpha-5-beta-3-gamma-2 subunits; assay type: functional
[23] = biological target: T2, GABA-A receptor; alpha-3/beta-3/gamma-2 (Homo sapiens); experiment: Partial agonistic activity against GABA-A receptor alpha-3-beta-3-gamma-2

Row | Structure (SMILES) | Efficacy [2] [%] | Ki [3] [nM] | Ki [4] [nM] | Ki [5] [nM] | Ki [6] [nM] | Efficacy [11] [%] | Efficacy [12] [%] | Efficacy [13] [%] | other results
1 | CC(Oc1nn2c(-c3ccccc3)nnc2c2ccccc12)c1ccccn1 (centres undefined) | 25 | 320 | 140 | 520 | 960 |  |  |  | Efficacy [1]: 36%
2 | c1ccc(COc2nn3c(C4CC4)nnc3c3ccccc23)nc1 |  | 2.6 | 0.74 | 5.8 | 16 |  |  |  | Activity [7]: -26%; Activity [8]: -20%
3 | Cc1nnc2c3ccccc3c(OCc3ccccn3)nn12 |  | 81 | 29 | 470 | 900 |  |  |  | Activity [9]: -38%
4 | c1ccc(-c2nnc3c4ccccc4c(OCc4ccccn4)nn23)cc1 | -16 | 0.71 | 0.33 | 1.7 | 2.7 | -7 | -5 | -5 | Efficacy [10]: -16%; Efficacy [1]: -7%
5 | c1ccc(-c2nnc3c4c(c(OCc5ccccn5)nn23)C2CCC4CC2)cc1 | 38 | 12 | 1.2 | 26 |  | 51 | 23 | 18 | half-life [14]: 1 h; bioavailability [15]: 33%; Cmax [16]: 179 ng/mL; Ki [17]: 71 nM
6 | c1ccc(-c2nnc3c4c(c(OCc5ccccn5)nn23)CCCCC4)cc1 | 30 | 17 | 2.7 | 17 | 41 | 30 | 27 | 37 | 
7 | c1ccc(-c2nnc3c4c(c(OCc5ccccn5)nn23)CCCC4)cc1 | 17 | 0.85 | 0.38 | 1.9 | 4.3 | 16 | 18 | 6 | 
8 | Cc1cccc(COc2nn3c(-c4ccccc4)nnc3c3ccccc23)n1 |  | 1.2 | 2.5 | 8 | 8.4 |  |  |  | Activity [18]: -8%; Activity [19]: -4%; Activity [20]: 1%; Efficacy [21]: 11%
9 | Cc1cccc(COc2nn3c(C4CC4)nnc3c3ccccc23)n1 |  | 3.1 | 0.92 | 9.7 | 32 |  |  |  | Activity [22]: 26%; Activity [8]: -15%; Activity [23]: -13%
10 | CC(C)c1nnc2c3ccccc3c(OCc3ccccn3)nn12 |  | 39 | 8 | 56 | 160 |  |  |  | Activity [7]: -21%
